From ChEMBL document CHEMBL1153354, “Amide-containing diketoacids as HIV-1 integrase inhibitors: synthesis, structure-activity relationship analysis, and biological activity” (Bioorg Med Chem, 2009)
pIC50: −log10 of the molar value.

Columns and labels:
[1] = molecular target: T1, Human immunodeficiency virus type 1 integrase (Human immunodeficiency virus 1, UniProt Q7ZJM1); experiment: Inhibition of HIV1 integrase strand transfer activity
In short: (§1)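 Wild-type IN (200 nM final) preincubated with inhibitor 30 min at 30 °C in buffer of 50 mM NaCl, 1 mM HEPES pH 7.5, 50 μM EDTA, 50 μM DTT, 10% glycerol, 7.5 mM MnCl2, 0.1 mg/mL BSA, 10 mM 2-mercaptoethanol, 10% DMSO, 25 mM MOPS pH 7.2. Then 20 nM 5'-32P-labeled linear oligonucleotide substrate added, 1 h further. Quenched with formamide/EDTA loading dye.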

[2] = molecular target: T1, Human immunodeficiency virus type 1 integrase; experiment: Inhibition of HIV1 integrase 3' processing activity; in short: as §1

T1 sequence (Q7ZJM1 whole entry): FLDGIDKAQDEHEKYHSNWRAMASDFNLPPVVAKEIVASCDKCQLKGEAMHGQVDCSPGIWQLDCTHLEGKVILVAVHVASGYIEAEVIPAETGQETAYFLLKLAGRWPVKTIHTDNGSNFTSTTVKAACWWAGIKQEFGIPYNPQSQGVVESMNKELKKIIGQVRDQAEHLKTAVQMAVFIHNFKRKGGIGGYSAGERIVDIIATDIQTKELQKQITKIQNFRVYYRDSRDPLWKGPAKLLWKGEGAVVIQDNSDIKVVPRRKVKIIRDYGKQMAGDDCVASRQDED

| SMILES | pIC50 [1] | pIC50 [2] |
| --- | --- | --- |
| O=C(/C=C/c1ccc(Cl)cc1)Nc1cccc(C(=O)/C=C(\O)C(=O)O)c1 | 5.40 | 4.74 |
| O=C(O)/C(O)=C/C(=O)c1cccc(NC(=O)c2ccccc2O)c1 | 4.96 | 4.39 |
| O=C(/C=C/c1ccc(F)cc1)Nc1cccc(C(=O)/C=C(\O)C(=O)O)c1 | 5.15 | 4.66 |
| O=C(O)/C(O)=C/C(=O)c1cccc(NC(=O)c2ccccc2)c1 | 4.51 | < 4.00 |
| COc1cc(/C=C/C(=O)Nc2cccc(C(=O)/C=C(\O)C(=O)O)c2)ccc1O | 4.96 | 4.38 |
| O=C(Cc1ccccc1)Nc1cccc(C(=O)/C=C(\O)C(=O)O)c1 | 5.15 | 4.25 |
| O=C(O)/C(O)=C/C(=O)c1cccc(NC(=O)c2cccc(Cl)c2)c1 | 4.82 | 4.24 |
| O=C(/C=C/c1ccc(O)cc1)Nc1cccc(C(=O)/C=C(\O)C(=O)O)c1 | 5.15 | 4.59 |
| O=C(O)/C(O)=C/C(=O)c1cccc(NC(=O)c2cc([N+](=O)[O-])cc([N+](=O)[O-])c2O)c1 | 5.70 | 5.10 |
| COc1ccccc1C(=O)Nc1cccc(C(=O)/C=C(\O)C(=O)O)c1 | 4.89 | 4.14 |
| Cc1cccc(C(=O)Nc2cccc(C(=O)/C=C(\O)C(=O)O)c2)c1O | 5.00 | 4.32 |
| COc1ccc(C(=O)Nc2cccc(C(=O)/C=C(\O)C(=O)O)c2)cc1 | 4.72 | 4.02 |
| COc1cccc(C(=O)Nc2cccc(C(=O)/C=C(\O)C(=O)O)c2)c1 | 4.92 | 4.16 |
| O=C(O)/C(O)=C/C(=O)c1cccc(NC(=O)c2ccccc2Cl)c1 | 4.74 | 4.04 |
| O=C(O)/C(O)=C/C(=O)c1cccc(NC(=O)c2ccc(O)cc2)c1 | 4.89 | 4.09 |
| O=C(O)/C(O)=C/C(=O)c1cccc(NC(=O)c2ccco2)c1 | 4.48 | < 4.00 |
| COc1ccc(/C=C/C(=O)Nc2cccc(C(=O)/C=C(\O)C(=O)O)c2)cc1 | 4.96 | 4.52 |
